PMC12679602 (RSC Advances, 2025)
Several values for one entry are separate records, joined by “and”; a condition that tells them apart may be missing. Equal values may be shown once.

How the values were obtained:
[1] = system: Enterococcus faecalis TISTR927; assay: Disc diffusion, E. faecalis; type: cell-based; conditions: for Inhibition zone ± SD, E. faecalis: 1 mg per disc, 6 mm disc, 37 °C, 18–24 h
Procedure, shortened: (§1)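 Test compounds were dissolved in DMSO, and 1 mg was loaded onto sterile 6 mm paper discs. Nutrient agar plates were inoculated with bacterial suspension adjusted to 0.5 McFarland. Each plate held four zones: DMSO negative control, ciprofloxacin positive control (5 µg per disc), the free bile acid and its salts. Plates were incubated at 37 °C for 18–24 h. Inhibition zones were read in mm, in triplicate.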

[2] = system: Candida albicans TISTR5554; assay: Disc diffusion, C. albicans; type: cell-based; conditions: for Inhibition zone ± SD, C. albicans: 1 mg per disc, 6 mm disc, 37 °C, 18–24 h
Procedure, shortened: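 Disc diffusion against the yeast. Test compound was in DMSO at 1 mg per 6 mm sterile paper disc, on nutrient agar inoculated with suspension standardized to 0.5 McFarland. Each plate carried a DMSO negative control, amphotericin B positive control (10 µg per disc), the free bile acid and its salts. Incubation was 37 °C for 18–24 h. Zone of inhibition was measured in mm, in triplicate.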

S. flexneri ATCC 9199 = assay: Disc diffusion, S. flexneri; type: cell-based, Shigella flexneri; conditions: for Inhibition zone ± SD, S. flexneri: 1 mg per disc, 6 mm disc, 37 °C, 18–24 h
Procedure, shortened: as §1

Bacillus cereus TISTR035 = assay: Disc diffusion, B. cereus; type: cell-based; conditions: for Inhibition zone ± SD, B. cereus: 1 mg per disc, 6 mm disc, 37 °C, 18–24 h
Procedure, shortened: as §1

[3] = system: Pseudomonas aeruginosa TISTR357; assay: Disc diffusion, P. aeruginosa; type: cell-based; conditions: for Inhibition zone ± SD, P. aeruginosa: 1 mg per disc, 6 mm disc, 37 °C, 18–24 h
Procedure, shortened: as §1

[4] = system: Escherichia coli TISTR117; assay: Disc diffusion, E. coli; type: cell-based; conditions: for Inhibition zone ± SD, E. coli: 1 mg per disc, 6 mm disc, 37 °C, 18–24 h
Procedure, shortened: as §1

S. typhi = assay: Disc diffusion, S. typhi; type: cell-based, Salmonella enterica serovar Typhimurium TISTR1470; conditions: for Inhibition zone ± SD, S. typhi: 1 mg per disc, 6 mm disc, 37 °C, 18–24 h
Procedure, shortened: as §1

[5] = system: Staphylococcus aureus TISTR746; assay: Disc diffusion, S. aureus; type: cell-based; conditions: for Inhibition zone ± SD, S. aureus: 1 mg per disc, 6 mm disc, 37 °C, 18–24 h
Procedure, shortened: as §1

[6] = system: Staphylococcus epidermidis TISTR2172; assay: Disc diffusion, S. epidermidis; type: cell-based; conditions: for Inhibition zone ± SD, S. epidermidis: 1 mg per disc, 6 mm disc, 37 °C, 18–24 h
Procedure, shortened: as §1

[7] = system: B. cereus, S. aureus, S. epidermidis, E. faecalis, and E. coli; assay: Disc diffusion, range over strains as summarised in text; type: cell-based; conditions: for inhibition zones, range over strains: B. cereus, S. aureus, S. epidermidis, E. faecalis, E. coli, 1 mg per disc
Procedure, shortened: as §1

in vitro = conditions: human
[8] = Enterococcus faecalis, TISTR927, read-out: Inhibition zone ± SD, E. faecalis
[9] = Bacillus cereus, TISTR035, read-out: Inhibition zone ± SD, B. cereus
[10] = Escherichia coli, TISTR117, read-out: Inhibition zone ± SD, E. coli
[11] = Staphylococcus aureus, TISTR746, read-out: Inhibition zone ± SD, S. aureus
[12] = Staphylococcus epidermidis, TISTR2172, read-out: Inhibition zone ± SD, S. epidermidis

| Structure (SMILES) | Inhibition zone ± SD, E. faecalis [1] | Inhibition zone ± SD, C. albicans [2] | Inhibition zone ± SD, S. flexneri (S. flexneri ATCC 9199) | Inhibition zone ± SD, B. cereus (Bacillus cereus TISTR035) | Inhibition zone ± SD, P. aeruginosa [3] | Inhibition zone ± SD, E. coli [4] | Inhibition zone ± SD, S. typhi (S. typhi) | Inhibition zone ± SD, S. aureus [5] | Inhibition zone ± SD, S. epidermidis [6] | further results |
| --- | --- | --- | --- | --- | --- | --- | --- | --- | --- | --- |
| C[C@H](CCC(=O)O)[C@H]1CC[C@H]2[C@@H]3[C@H](O)C[C@@H]4C[C@H](O)CC[C@]4(C)[C@H]3CC[C@]12C [CDCA (13), chenodeoxycholic acid] | 8.4 ± 1.1 mm | Inactive | Inactive | 13.5 ± 0.4 mm | Inactive | 7.6 ± 0.6 mm | Inactive | 9.4 ± 0.8 mm | 11.8 ± 0.4 mm | zone of inhibition at 1000 µg/disc [1, 8]: 8.4 mm; zone of inhibition at 1000 µg/disc (Bacillus cereus TISTR035; [9]): 13.5 mm; zone of inhibition at 1000 µg/disc [4, 10]: 7.6 mm; zone of inhibition at 1000 µg/disc [5, 11]: 9.4 mm; zone of inhibition at 1000 µg/disc [6, 12]: 11.8 mm |
| C[C@H](CCC(=O)O)[C@H]1CC[C@H]2[C@@H]3CC[C@@H]4C[C@H](O)CC[C@]4(C)[C@H]3C[C@H](O)[C@]12C [DCA (5), deoxycholic acid] | 10.6 ± 0.4 mm | Inactive | Inactive | 14.4 ± 1.5 mm | Inactive | 10.9 ± 1.6 mm | Inactive | 11.7 ± 1.6 mm | 13.5 ± 0.7 mm | zone of inhibition at 1000 µg/disc [1, 8]: 10.6 mm; inhibition zones, range over strains [7]: 10.6–14.4 mm; zone of inhibition at 1000 µg/disc [6, 12]: 13.5 mm |
| CCO [Ethanol, ethanol, reference compound] |  |  |  |  |  |  |  |  |  | CC50 (A549-hACE2 cells): >70% v/v |
| C[C@H](CCC(=O)O)[C@H]1CC[C@H]2[C@@H]3CC[C@@H]4C[C@H](O)CC[C@]4(C)[C@H]3CC[C@]12C [LCA (1), lithocholic acid] |  | Inactive | Inactive |  | Inactive |  | Inactive |  |  | CC50 (in vitro): > 50 µg/mL; cytotoxicity (A549-hACE2 cells): did not show cytotoxicity |
| C[C@H](CCC(=O)O)[C@H]1CC[C@H]2[C@@H]3[C@@H](O)C[C@@H]4C[C@H](O)CC[C@]4(C)[C@H]3CC[C@]12C [UDCA (9), ursodeoxycholic acid] |  | Inactive | Inactive | 8.7 ± 0.3 mm | Inactive | 7.4 ± 0.4 mm | Inactive | 7.8 ± 0.8 mm | 9.6 ± 0.4 mm |  |
| C[C@H](CCC(=O)[O-])[C@H]1CC[C@H]2[C@@H]3[C@H](O)C[C@@H]4C[C@H](O)CC[C@]4(C)[C@H]3CC[C@]12C.C[N+](C)(C)CCO [[CDCA][Z] (16)] | 12.2 mm and 12.2 ± 2.6 mm | Inactive | Inactive | 16.4 mm and 16.4 ± 0.7 mm | Inactive | 10.4 mm and 10.4 ± 1.2 mm | Inactive | 13.8 mm and 13.8 ± 1.3 mm | 17.1 mm and 17.1 ± 0.5 mm |  |
| C[C@H](CCC(=O)[O-])[C@H]1CC[C@H]2[C@@H]3CC[C@@H]4C[C@H](O)CC[C@]4(C)[C@H]3C[C@H](O)[C@]12C.C[N+](C)(C)CCO [[DCA][Z] (8)] | 15.0 mm and 15.0 ± 1.3 mm | Inactive | Inactive | 18.1 ± 1.7 mm | Inactive | 13.0 ± 1.9 mm | Inactive | 15.4 ± 2.0 mm | 19.1 mm and 19.1 ± 0.2 mm | inhibition zones, range over strains [7]: 13.0–19.1 mm; improvement in antibacterial activity compared to its bile acid DCA (5) ([7]; S. epidermidis and E. faecalis inhibition zones): 41.4–41.5% |
| C[C@H](CCC(=O)[O-])[C@H]1CC[C@H]2[C@@H]3CC[C@@H]4C[C@H](O)CC[C@]4(C)[C@H]3CC[C@]12C.C[N+](C)(C)CCO [[LCA][Z] (4)] |  | Inactive | Inactive | 7.8 mm and 7.8 ± 1.2 mm | Inactive |  | Inactive |  |  | CC50 (A549-hACE2 cells): >50 µg/mL; cytotoxicity (A549-hACE2 cells): did not exhibit cytotoxicity |
| CC(CCC(=O)[O-])C1CCC2C3C(O)CC4CC(O)CCC4(C)C3CCC12C.C[N+](C)(C)CCO (stereo not shown) [[UDCA][Z] (12)] |  | Inactive | Inactive | 12.5 ± 0.5 mm | Inactive | 10.1 ± 1.1 mm | Inactive | 10.3 ± 1.7 mm | 13.0 ± 0.5 mm |  |
| C[C@@H]1[C@H](O)[C@@H](C)/C=C/C=C/C=C/C=C/C=C/C=C/C=C/[C@H](O[C@@H]2O[C@H](C)[C@@H](O)[C@H](N)[C@@H]2O)C[C@@H]2O[C@](O)(C[C@@H](O)C[C@@H](O)[C@H](O)CC[C@@H](O)C[C@@H](O)CC(=O)O[C@H]1C)C[C@H](O)[C@H]2C(=O)O [amphotericin B, reference compound] |  |  |  |  |  |  |  |  |  | zone of inhibition at 10 µg/disc ([2]; Candida albicans, TISTR5554, read-out: Inhibition zone ± SD, C. albicans): 21.8 ± 1.3 mm |
| O=C(O)c1cn(C2CC2)c2cc(N3CCNCC3)c(F)cc2c1=O [ciprofloxacin, reference compound] |  |  |  |  |  |  |  |  |  | zone of inhibition at 5 µg/disc [1, 8]: 24.1 ± 1 mm; zone of inhibition at 5 µg/disc (S. flexneri ATCC 9199; Shigella flexneri, ATCC9199, read-out: Inhibition zone ± SD, S. flexneri): 42.1 ± 0.7 mm; zone of inhibition at 5 µg/disc (Bacillus cereus TISTR035; [9]): 33.2 ± 1.6 mm; zone of inhibition at 5 µg/disc ([3]; Pseudomonas aeruginosa, TISTR357, read-out: Inhibition zone ± SD, P. aeruginosa): 31.2 ± 1.1 mm; zone of inhibition at 5 µg/disc [4, 10]: 38.5 ± 2.1 mm; zone of inhibition at 5 µg/disc (S. typhi; Salmonella enterica, TYPHI, read-out: Inhibition zone ± SD, S. typhi): 39.3 ± 2.6 mm; zone of inhibition at 5 µg/disc [5, 11]: 31 ± 1.5 mm; zone of inhibition at 5 µg/disc [6, 12]: 36.4 ± 0.4 mm |
